In brackets after ≈: the same amount, converted by molar mass. Activity calls are given as the source filed them. The calls are words filed in the database; no cut-off is given here.
Test system: Candida albicans
Experiment: Antifungal activity against Candida albicans assessed as zone of inhibition at 100 ug/ml by agar well diffusion method
Format: functional
Details: not given
Outline: (§1)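 For the agar well diffusion screen, samples at 100 µg/mL were made from a stock of 10 mg in 1 mL EtOH diluted 1:1 (v/v) with Mueller-Hinton medium. The zone of inhibition was scored as 5–10 mm poor, 10–15 moderate, 15–20 good and 20–25 very good. Gentamycin and nystatin were the reference drugs. Strains were confirmed at the University of Botswana microbiology laboratory.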

| SMILES | Activity |
| --- | --- |
| COc1ccc(C2=CC3=NNC(=O)C3C(c3cccc([N+](=O)[O-])c3)C2)cc1 (stereo unspecified) | inactive |

Same assay, conditions: read-out: IZ

| SMILES | zone of inhibition at 100 µg/mL |
| --- | --- |
| O=C1NN=C2C=C(c3ccc(O)cc3)CC(c3cccc([N+](=O)[O-])c3)C12 (stereo unspecified) | 11 mm |
| O=C1ON=C2C=C(c3ccccc3)CC(c3cccc([N+](=O)[O-])c3)C12 (stereo unspecified) | 10 mm |
| O=C1NN=C2C=C(c3cccs3)CC(c3cccc([N+](=O)[O-])c3)C12 (stereo unspecified) | 23 mm |
| O=C1ON=C2C=C(c3ccc(O)cc3)CC(c3cccc([N+](=O)[O-])c3)C12 (stereo unspecified) | 10 mm |

Test system: Candida albicans
Experiment: Antifungal activity against Candida albicans by agar well diffusion method
Format: functional
Details: not given

| SMILES | MIC |
| --- | --- |
| O=C1NN=C2C=C(c3ccc(O)cc3)CC(c3cccc([N+](=O)[O-])c3)C12 (stereo unspecified) | 2.5 µg/mL (≈ 7.16 µM) |
| O=C1ON=C2C=C(c3ccccc3)CC(c3cccc([N+](=O)[O-])c3)C12 (stereo unspecified) | 2.5 µg/mL (≈ 7.48 µM) |
| COc1ccc(C2=CC3=NNC(=O)C3C(c3cccc([N+](=O)[O-])c3)C2)cc1 (stereo unspecified) | inactive |
| O=C1NN=C2C=C(c3cccs3)CC(c3cccc([N+](=O)[O-])c3)C12 (stereo unspecified) | 0.313 µg/mL (≈ 0.922 µM) |
| O=C1ON=C2C=C(c3ccc(O)cc3)CC(c3cccc([N+](=O)[O-])c3)C12 (stereo unspecified) | 2.5 µg/mL (≈ 7.14 µM) |

Test system: Bacillus subtilis
Experiment: Antimicrobial activity against Bacillus subtilis NCIB 3610 by agar well diffusion method
Format: functional
Details: subsp. subtilis str. NCIB 3610

| SMILES | MIC |
| --- | --- |
| O=C1NN=C2C=C(c3ccc(O)cc3)CC(c3cccc([N+](=O)[O-])c3)C12 (stereo unspecified) | inactive |
| O=C1ON=C2C=C(c3ccccc3)CC(c3cccc([N+](=O)[O-])c3)C12 (stereo unspecified) | inactive |
| COc1ccc(C2=CC3=NNC(=O)C3C(c3cccc([N+](=O)[O-])c3)C2)cc1 (stereo unspecified) | 2.5 µg/mL (≈ 6.88 µM) |
| O=C1NN=C2C=C(c3cccs3)CC(c3cccc([N+](=O)[O-])c3)C12 (stereo unspecified) | 0.313 µg/mL (≈ 0.922 µM) |
| O=C1ON=C2C=C(c3ccc(O)cc3)CC(c3cccc([N+](=O)[O-])c3)C12 (stereo unspecified) | inactive |

Test system: Staphylococcus aureus
Experiment: Antimicrobial activity against Staphylococcus aureus ATCC 25923 by agar well diffusion method
Format: functional
Details: not given

| SMILES | MIC |
| --- | --- |
| O=C1NN=C2C=C(c3ccc(O)cc3)CC(c3cccc([N+](=O)[O-])c3)C12 (stereo unspecified) | 2.5 µg/mL (≈ 7.16 µM) |
| O=C1ON=C2C=C(c3ccccc3)CC(c3cccc([N+](=O)[O-])c3)C12 (stereo unspecified) | inactive |
| COc1ccc(C2=CC3=NNC(=O)C3C(c3cccc([N+](=O)[O-])c3)C2)cc1 (stereo unspecified) | inactive |
| O=C1NN=C2C=C(c3cccs3)CC(c3cccc([N+](=O)[O-])c3)C12 (stereo unspecified) | 2.5 µg/mL (≈ 7.37 µM) |
| O=C1ON=C2C=C(c3ccc(O)cc3)CC(c3cccc([N+](=O)[O-])c3)C12 (stereo unspecified) | 2.5 µg/mL (≈ 7.14 µM) |

Test system: Pseudomonas aeruginosa
Experiment: Antimicrobial activity against Pseudomonas aeruginosa NCIMB 8295 assessed as zone of inhibition at 100 ug/ml by agar well diffusion method
Format: functional
Details: not given
Outline: as §1

| SMILES | Activity |
| --- | --- |
| O=C1NN=C2C=C(c3ccc(O)cc3)CC(c3cccc([N+](=O)[O-])c3)C12 (stereo unspecified) | inactive |
| COc1ccc(C2=CC3=NNC(=O)C3C(c3cccc([N+](=O)[O-])c3)C2)cc1 (stereo unspecified) | inactive |
| O=C1ON=C2C=C(c3ccc(O)cc3)CC(c3cccc([N+](=O)[O-])c3)C12 (stereo unspecified) | inactive |

Same assay, conditions: read-out: IZ

| SMILES | zone of inhibition at 100 µg/mL |
| --- | --- |
| O=C1ON=C2C=C(c3ccccc3)CC(c3cccc([N+](=O)[O-])c3)C12 (stereo unspecified) | 11 mm |
| O=C1NN=C2C=C(c3cccs3)CC(c3cccc([N+](=O)[O-])c3)C12 (stereo unspecified) | 10 mm |

Test system: Escherichia coli
Experiment: Antimicrobial activity against Escherichia coli ATCC 8739 by agar well diffusion method
Format: functional
Details: not given

| SMILES | MIC |
| --- | --- |
| O=C1NN=C2C=C(c3ccc(O)cc3)CC(c3cccc([N+](=O)[O-])c3)C12 (stereo unspecified) | inactive |
| O=C1ON=C2C=C(c3ccccc3)CC(c3cccc([N+](=O)[O-])c3)C12 (stereo unspecified) | inactive |
| COc1ccc(C2=CC3=NNC(=O)C3C(c3cccc([N+](=O)[O-])c3)C2)cc1 (stereo unspecified) | inactive |
| O=C1NN=C2C=C(c3cccs3)CC(c3cccc([N+](=O)[O-])c3)C12 (stereo unspecified) | 2.5 µg/mL (≈ 7.37 µM) |
| O=C1ON=C2C=C(c3ccc(O)cc3)CC(c3cccc([N+](=O)[O-])c3)C12 (stereo unspecified) | 2.5 µg/mL (≈ 7.14 µM) |

Test system: Escherichia coli
Experiment: Antimicrobial activity against Escherichia coli ATCC 8739 assessed as zone of inhibition at 100 ug/ml by agar well diffusion method
Format: functional
Details: not given
Outline: as §1

| SMILES | Activity |
| --- | --- |
| O=C1NN=C2C=C(c3ccc(O)cc3)CC(c3cccc([N+](=O)[O-])c3)C12 (stereo unspecified) | inactive |
| O=C1ON=C2C=C(c3ccccc3)CC(c3cccc([N+](=O)[O-])c3)C12 (stereo unspecified) | inactive |
| COc1ccc(C2=CC3=NNC(=O)C3C(c3cccc([N+](=O)[O-])c3)C2)cc1 (stereo unspecified) | inactive |

Same assay, conditions: read-out: IZ

| SMILES | zone of inhibition at 100 µg/mL |
| --- | --- |
| O=C1NN=C2C=C(c3cccs3)CC(c3cccc([N+](=O)[O-])c3)C12 (stereo unspecified) | 11 mm |
| O=C1ON=C2C=C(c3ccc(O)cc3)CC(c3cccc([N+](=O)[O-])c3)C12 (stereo unspecified) | 10 mm |

Test system: Staphylococcus aureus
Experiment: Antimicrobial activity against Staphylococcus aureus ATCC 25923 assessed as zone of inhibition at 100 ug/ml by agar well diffusion method
Format: functional
Details: not given
Outline: as §1

| SMILES | Activity |
| --- | --- |
| O=C1ON=C2C=C(c3ccccc3)CC(c3cccc([N+](=O)[O-])c3)C12 (stereo unspecified) | inactive |
| COc1ccc(C2=CC3=NNC(=O)C3C(c3cccc([N+](=O)[O-])c3)C2)cc1 (stereo unspecified) | inactive |

Same assay, conditions: read-out: IZ

| SMILES | zone of inhibition at 100 µg/mL |
| --- | --- |
| O=C1NN=C2C=C(c3ccc(O)cc3)CC(c3cccc([N+](=O)[O-])c3)C12 (stereo unspecified) | 11 mm |
| O=C1NN=C2C=C(c3cccs3)CC(c3cccc([N+](=O)[O-])c3)C12 (stereo unspecified) | 9 mm |
| O=C1ON=C2C=C(c3ccc(O)cc3)CC(c3cccc([N+](=O)[O-])c3)C12 (stereo unspecified) | 10 mm |

Test system: not listed separately
Experiment: Antioxidant activity assessed as DPPH radical scavenging activity after 3 hrs by spectrophotometry
Format: physicochemical
Details: not given
Outline: (§2)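 DPPH (0.51 mM in methanol) was mixed 1:1 by volume with the compound at several concentrations (100, 50, 25 … µg/mL range). Absorbance was read against a control, and % inhibition = (A0−As)/A0 ×100. Readings were taken at 30 min and 3 h, with ascorbic acid as the reference. Triplicate measurements.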

| SMILES | IC50 |
| --- | --- |
| O=C1NN=C2C=C(c3ccc(O)cc3)CC(c3cccc([N+](=O)[O-])c3)C12 (stereo unspecified) | 30.23 µg/mL (≈ 86.5 µM) |
| O=C1ON=C2C=C(c3ccccc3)CC(c3cccc([N+](=O)[O-])c3)C12 (stereo unspecified) | 215.71 µg/mL (≈ 645 µM) |
| COc1ccc(C2=CC3=NNC(=O)C3C(c3cccc([N+](=O)[O-])c3)C2)cc1 (stereo unspecified) | 38.38 µg/mL (≈ 106 µM) |
| O=C1NN=C2C=C(c3cccs3)CC(c3cccc([N+](=O)[O-])c3)C12 (stereo unspecified) | 63.78 µg/mL (≈ 188 µM) |
| O=C1ON=C2C=C(c3ccc(O)cc3)CC(c3cccc([N+](=O)[O-])c3)C12 (stereo unspecified) | 118.69 µg/mL (≈ 339 µM) |

Test system: Pseudomonas aeruginosa
Experiment: Antimicrobial activity against Pseudomonas aeruginosa NCIMB 8295 by agar well diffusion method
Format: functional
Details: not given

| SMILES | MIC |
| --- | --- |
| O=C1NN=C2C=C(c3ccc(O)cc3)CC(c3cccc([N+](=O)[O-])c3)C12 (stereo unspecified) | inactive |
| O=C1ON=C2C=C(c3ccccc3)CC(c3cccc([N+](=O)[O-])c3)C12 (stereo unspecified) | 2.5 µg/mL (≈ 7.48 µM) |
| COc1ccc(C2=CC3=NNC(=O)C3C(c3cccc([N+](=O)[O-])c3)C2)cc1 (stereo unspecified) | inactive |
| O=C1NN=C2C=C(c3cccs3)CC(c3cccc([N+](=O)[O-])c3)C12 (stereo unspecified) | 2.5 µg/mL (≈ 7.37 µM) |
| O=C1ON=C2C=C(c3ccc(O)cc3)CC(c3cccc([N+](=O)[O-])c3)C12 (stereo unspecified) | inactive |

Test system: not listed separately
Experiment: Metal chelating activity of the compound assessed as formation of iron complex after 20 mins by spectrophotometry
Format: physicochemical
Details: not given
Outline: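 Fe2+ chelation was measured by disruption of the o-phenanthroline–Fe2+ complex. O-phenanthroline (0.05% in methanol) and FeCl2 (0.1%) were mixed with the sample at various concentrations and held at room temperature for 20 min, then read at 510 nm. EDTA was the standard chelator. % chelation = (Acontrol−Asample)/Acontrol ×100, and IC50 came from plots of % chelation versus concentration. Triplicates.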

| SMILES | IC50 |
| --- | --- |
| O=C1NN=C2C=C(c3ccc(O)cc3)CC(c3cccc([N+](=O)[O-])c3)C12 (stereo unspecified) | 80.91 µg/mL (≈ 232 µM) |
| O=C1ON=C2C=C(c3ccccc3)CC(c3cccc([N+](=O)[O-])c3)C12 (stereo unspecified) | 750.45 µg/mL (≈ 2240 µM) |
| COc1ccc(C2=CC3=NNC(=O)C3C(c3cccc([N+](=O)[O-])c3)C2)cc1 (stereo unspecified) | 85.58 µg/mL (≈ 236 µM) |
| O=C1NN=C2C=C(c3cccs3)CC(c3cccc([N+](=O)[O-])c3)C12 (stereo unspecified) | 86.96 µg/mL (≈ 256 µM) |
| O=C1ON=C2C=C(c3ccc(O)cc3)CC(c3cccc([N+](=O)[O-])c3)C12 (stereo unspecified) | 360.98 µg/mL (≈ 1030 µM) |

Test system: not listed separately
Experiment: Antioxidant activity assessed as DPPH radical scavenging activity at 10 ug/ml after 3 hrs by spectrophotometry
Format: physicochemical
Details: not given

| SMILES | inhibition (INH) |
| --- | --- |
| O=C1NN=C2C=C(c3ccc(O)cc3)CC(c3cccc([N+](=O)[O-])c3)C12 (stereo unspecified) | > 40% |

Test system: not listed separately
Experiment: Antioxidant activity assessed as DPPH radical scavenging activity after 30 mins by spectrophotometry
Format: physicochemical
Details: not given
Outline: as §2

| SMILES | IC50 |
| --- | --- |
| O=C1NN=C2C=C(c3ccc(O)cc3)CC(c3cccc([N+](=O)[O-])c3)C12 (stereo unspecified) | 55.88 µg/mL (≈ 160 µM) |
| O=C1ON=C2C=C(c3ccccc3)CC(c3cccc([N+](=O)[O-])c3)C12 (stereo unspecified) | 312.28 µg/mL (≈ 934 µM) |
| COc1ccc(C2=CC3=NNC(=O)C3C(c3cccc([N+](=O)[O-])c3)C2)cc1 (stereo unspecified) | 86.74 µg/mL (≈ 239 µM) |
| O=C1NN=C2C=C(c3cccs3)CC(c3cccc([N+](=O)[O-])c3)C12 (stereo unspecified) | 100.61 µg/mL (≈ 296 µM) |
| O=C1ON=C2C=C(c3ccc(O)cc3)CC(c3cccc([N+](=O)[O-])c3)C12 (stereo unspecified) | 202.15 µg/mL (≈ 577 µM) |

Test system: Bacillus subtilis
Experiment: Antimicrobial activity against Bacillus subtilis NCIB 3610 assessed as zone of inhibition at 100 ug/ml by agar well diffusion method
Format: functional
Details: subsp. subtilis str. NCIB 3610
Outline: as §1

| SMILES | Activity |
| --- | --- |
| O=C1NN=C2C=C(c3ccc(O)cc3)CC(c3cccc([N+](=O)[O-])c3)C12 (stereo unspecified) | inactive |
| O=C1ON=C2C=C(c3ccccc3)CC(c3cccc([N+](=O)[O-])c3)C12 (stereo unspecified) | inactive |
| O=C1ON=C2C=C(c3ccc(O)cc3)CC(c3cccc([N+](=O)[O-])c3)C12 (stereo unspecified) | inactive |

Same assay, conditions: subsp. subtilis str. NCIB 3610, read-out: IZ

| SMILES | zone of inhibition at 100 µg/mL |
| --- | --- |
| COc1ccc(C2=CC3=NNC(=O)C3C(c3cccc([N+](=O)[O-])c3)C2)cc1 (stereo unspecified) | 11 mm |
| O=C1NN=C2C=C(c3cccs3)CC(c3cccc([N+](=O)[O-])c3)C12 (stereo unspecified) | 22 mm |

— ChEMBL document CHEMBL3351380, “Antioxidant and antimicrobial studies on fused-ring pyrazolones and isoxazolones” (Bioorg Med Chem, 2014)
